High-throughput results (PubChem BioAssay)
MEX-5 binding = C. elegans MEX-5 TCR-2 RNA binding activity. Q9XUB2. MEX-5/FITC-TCR2 RNA binding, fluorescence polarization; stronger effect = lower value. activity score (negative = inhibition of binding), % at 10 µM. hit rate 0.38% among 300,000. AID 1832;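 active means inhibition past about -25% in most replicates, and total fluorescence under double the plate's negative control median, limit read from the data; inconclusive means replicates evenly split on the limit, or fluorescence at least double controls; inactive means too little inhibition in most replicates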;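 further: 0% = DMSO and -100% = 5 µM competing unlabeled TCR2 RNA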
IMP-1 inh = inhibitors of Pseudomonas aeruginosa IMP-1 metallo-beta-lactamase; inhibition, % at 5.6 µM; AID 1556; hit rate 0.45% among 290,000; purified IMP-1, nitrocefin hydrolysis, epi-absorbance fluorescence;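 active means inhibition above the mean plus 3 SD of all compounds in the same screening run, cut at about 4.5% in these data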;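 further: 0% = IMP-1 with DMSO and 100% = DMSO wells lacking enzyme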
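System: purified IMP-1 / Input: IMP-1 dispensed at 0.2 nM / Medium: 50 mM HEPES pH 7.1, 50 µM ZnSO4, 0.05% Brij 35 / Timing: 15 min enzyme–compound preincubation, then 25 min nitrocefin reaction, 25 °C / Technique: plate fluorescence quenching by hydrolysis product, ex 480/em 530 nm / Repeats: singlicate testing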
Bcl-xL primary = blocks human Bcl-xL binding to Bim BH3 peptide; Q07817; GST-Bcl-xL / FITC-Bim BH3 peptide fluorescence polarization; inhibition, % at 10.9 µM; hit rate 0.7% among 320,000;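 active means inhibition above the mean of all tested compounds plus 3 SD, cutoff set per campaign, cut at about 30% in these data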;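 further: 0% = DMSO wells and 100% = unlabeled Bim-BH3 peptide competitor; inhibitors lower millipolarization by displacing the labeled peptide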
EBV gp42 inh = blocks Epstein-Barr virus glycoprotein 42 binding | Q1HVG2 | Fluorescence polarization binding assay, mP read-out | inhibition, % (tested at 21.74 µM) | hit rate 0.42% among 220,000; in the data active means inhibition above about 50%
GLD-1 TGE inh = GLD-1-TGE RNA interaction inhibition (C. elegans). purified GLD-1 + fluorescein TGE RNA, fluorescence polarization. inhibition, % at 5.96 µM. hit rate 0.44% among 320,000;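 active means percent inhibition above a per-plate cutoff, the plate mean of test compounds plus 3 SD, cut at about 30% in these data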;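 further: 0% = DMSO wells with GLD-1 and probe and 100% = wells lacking GLD-1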
Target sequence (Q17339 whole entry, looked up): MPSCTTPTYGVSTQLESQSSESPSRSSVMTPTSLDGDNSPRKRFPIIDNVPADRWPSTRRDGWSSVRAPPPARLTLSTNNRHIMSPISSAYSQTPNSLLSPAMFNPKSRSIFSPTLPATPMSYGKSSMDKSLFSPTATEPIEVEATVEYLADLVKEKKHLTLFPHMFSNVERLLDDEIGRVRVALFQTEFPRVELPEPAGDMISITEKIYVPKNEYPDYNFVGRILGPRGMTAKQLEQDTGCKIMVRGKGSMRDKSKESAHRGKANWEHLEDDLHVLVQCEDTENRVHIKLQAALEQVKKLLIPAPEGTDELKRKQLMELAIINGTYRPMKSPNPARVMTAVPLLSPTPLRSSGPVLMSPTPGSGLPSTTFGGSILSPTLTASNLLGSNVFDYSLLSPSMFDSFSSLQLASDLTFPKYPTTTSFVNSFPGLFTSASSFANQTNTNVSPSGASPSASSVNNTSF
VIM-2 inh = inhibitors of Pseudomonas aeruginosa VIM-2 metallo-beta-lactamase; inhibition, % at 5.6 µM; hit rate 0.89% among 290,000; purified VIM-2, nitrocefin hydrolysis, epi-absorbance fluorescence;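 active means inhibition above the mean of all tested compounds plus 3 SD, cutoff set per screening run, cut at about 7.5% in these data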;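 further: red hydrolysis product quenches plate fluorescence so inhibitors raise well fluorescence; 0% = enzyme with DMSO and 100% = DMSO without enzyme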
* = called active by the depositor; u = inconclusive; x = no result shown. Compounds with a hit are over-represented: about 2.2% of the library has one in this group of screens.

SMILES	MEX-5 binding	IMP-1 inh	Bcl-xL primary	EBV gp42 inh	GLD-1 TGE inh	VIM-2 inh
CN1C(=O)/C(=C2\SC(=S)N(CCCCCC(=O)O)C2=O)c2ccccc21	-2	0	8	73*	9	-2
CC(Oc1ccccc1)C(=O)N1CCC2(CC1)CC(=O)c1ccccc1O2 (stereo not drawn)	-1	x	1	x	4	x
COc1cc2c(cc1O)CC[n+]1cc3c(OC)c(OC)ccc3cc1-2	-3	-4	2	0	-6	-1
CCCC1=NN2C(=N)/C(=C\c3ccc(SCc4ccco4)o3)C(=O)N=C2S1	-16	-1	70*	-25	24	-3
COc1ccc2cc(C(C)C(=O)N3CCC(C(N)=O)CC3)ccc2c1 (stereo not drawn)	0	-2	-1	x	-5	1
COC(=O)c1c(NC(=O)CS(=O)(=O)c2ccccc2)sc(C)c1C	4	x	-3	x	7	x
COc1ccc(CCNC(=O)C2CC3Cn4c(nc5ccccc54)C3N2c2ccccc2)cc1 (stereo not drawn)	2	x	10	x	3	x
CCN(CC)c1ccc(C=C(c2nnnn2-c2ccc(C)cc2)c2nnnn2-c2ccc(C)cc2)cc1	0	52*	-8	-65	-28	-3
CC1=C(C#N)C(=O)N(C2CCS(=O)(=O)C2)C(=O)/C1=C\c1ccc(C)o1 (stereo not drawn)	u	0	30*	118*	-10	-2
Nc1ccc(O)c(-c2nc3ccccc3s2)c1	-5	-3	51*	21	16	-3
Cc1cccc(NC(=O)c2ccccc2Br)n1	1	x	4	-32	5	x
CCCn1c(O)c(N=Nc2ccc3ccccc3n2)c2ccccc21	-8	-1	-4	63*	2	-1
COc1ccc(NC(=O)c2ccc(NC(=O)CN3CCC(C(N)=O)CC3)cc2)cc1	x	x	x	x	3	x
COc1ccc(OCCCC(=O)Nc2ccc(S(=O)(=O)N3CCOCC3)cc2)cc1	x	x	-1	x	5	x
O=C(O)c1ccc(N/N=C2/CCCc3ccccc32)cc1	-7	-3	14	-12	4	0
Cc1ccc2nc(SCC(=O)Nc3ccccc3N3CCOCC3)c(C#N)cc2c1	0	-4	0	50*	-11	-1
O=C(O)c1cccc(S(=O)(=O)Nc2ccc(-c3ccccc3)cc2)c1	x	x	x	x	6	x
CCN1CCN(C(=O)c2cc3c(=O)oc4ccc(C)cc4c3s2)CC1	0	-2	3	-16	2	8.4*
Cc1c(NS(=O)(=O)c2ccc(NC(=O)CCC(=O)O)cc2)c(=O)n(-c2ccccc2)n1C	-1	-5	9	x	-6	-1
Cc1cccn2c(=O)c3cc(C(=O)NCc4ccco4)c(=N)n(CCc4ccccc4)c3nc12	x	-1	33*	38	17	1
O=C(O)C1Nc2c(Cl)cc(Cl)cc2C2C=CCC12 (stereo not drawn)	-73*	0	85*	x	2	4
O=C(NN1C(=O)/C(=C/c2ccc(O)c([N+](=O)[O-])c2)SC1=S)c1ccccc1Cl	-18	6.0*	-20	-29	-35	-1
O=C(O)C1CCN(C(=O)Cc2ccccc2)CC1	-1	-3	5	-15	-2	-4
CN1C(=O)c2cccc(NCCCN3C(=O)c4ccccc4C3=O)c2C1=O	57	0	24	-53	20	-3
CCOc1ccc2noc3c2c1C(=O)c1ccccc1-3	u	0	152*	-71	171*	3
SMILES	MEX-5 binding	IMP-1 inh	Bcl-xL primary	EBV gp42 inh	GLD-1 TGE inh	VIM-2 inh
CCC(NC(C)C)C(O)c1ccc(O)c(O)c1 (stereo not drawn)	-29*	-1	6	2	2	1
CCC(C)NC(=O)NC(=O)CSc1nnc(-c2ccccc2F)n1C1CC1 (stereo not drawn)	1	-4	1	x	-2	-2
Cc1cc(C(=O)COc2cccc3cccnc23)c(C)n1C	-3	-2	147*	11	151*	3
Cc1ccc(N2CC(C)Cn3c2nc2c3c(=O)[nH]c(=O)n2C)cc1C (stereo not drawn)	1	-2	6	x	-3	8.7*
Oc1ccc(Br)cc1/C=N/n1c(-c2ccccc2)n[nH]c1=S	4	3	-19	x	9	3
CCN1/C(=N\N)c2cccc3cccc1c23	-1	-2	52*	24	22	-3
Cc1ccc(C(=O)CCC(=O)Nc2ccc(C)cn2)cc1	x	x	4	x	-2	x
CCn1ncc(Br)c1C(=O)Nc1ccc(-c2ccno2)cc1	-3	2	-3	x	5	1
